Measurements of several laboratories.
Compare with care: the assays were run in different laboratories.
SIK1: Serine/threonine-protein kinase SIK1 (SIK1, Homo sapiens, UniProt P57059)
Tmem97: Sigma intracellular receptor 2 (Tmem97, Rattus norvegicus, UniProt Q5U3Y7)
BDKRB2: B2 bradykinin receptor (BDKRB2, Homo sapiens, UniProt P30411)
Trypanothione synthetase: Trypanothione synthetase (Trypanosoma cruzi, UniProt Q9GT49)
EAPA: Endothiapepsin (EAPA, Cryphonectria parasitica, UniProt P11838)

`CN(C)C1CCN(CC#Cc2nn(C3CCCC3)c3nc(NCc4ccccc4)ncc23)C1` (centres unmarked) has an inhibition of -4% (Rho-associated protein kinase 1 (ROCK1, Homo sapiens, UniProt Q13464); enzyme activity, inhibitor, FRET; 10 µM).
With `Cc1ccc(Nc2nccc(N(C)c3ccc4c(C)n(C)nc4c3)n2)cc1S(N)(=O)=O` the inhibition was 69% (SIK1; enzyme activity, inhibitor; 10 µM).
With `CCCNc1nc2ccccc2n1Cc1ccc(Cl)cc1` the inhibition was 54% (Tmem97; ligand displacement; 10 µM).
With `Oc1cccc(Nc2nc(-c3ccc(F)cc3F)cs2)c1` the inhibition was -68.7% (BDKRB2; cell-free assay; 10 µM).
With `FC(F)(F)c1ccc(-c2nnc(-c3cc4c(s3)CCCC4)o2)cn1` the inhibition was 0% (1-deoxy-D-xylulose-5-phosphate synthase (dxs, Deinococcus radiodurans, UniProt Q9RUB5); enzyme activity, inhibitor; 120 µM).
With `COc1cc2c3c(c1OC)-c1cc4c(cc1CC3N(C)CC2c1ccccc1)OCO4` (centres unmarked) the inhibition was less than 50% (5-hydroxytryptamine receptor 2C (HTR2C, Homo sapiens, UniProt P28335); ligand displacement, radioligand; 10 µM).
With `N#Cc1cc(Cn2c(N3CCCC3)nc3ccccc32)ccc1F` the inhibition was 88.9% (Tmem97; ligand displacement; 10 µM).
With `COC(=O)CN1C(=O)Cc2c([nH]c3ccc(Br)cc23)-c2ccc(Cl)cc21` the inhibition was 37.4% (Trypanothione synthetase; enzyme activity, inhibitor, absorbance; 30 µM).
`CCCCCC(NN)c1nnnn1Cc1ccc2c(c1)OCO2` (centres unmarked) has an inhibition of 32.8% (EAPA; enzyme activity, inhibitor; 200 µM).
`O=C(c1ccc(OCCN2CCCCC2)cc1)c1c(-c2ccc(O)cc2)sc2cc(O)ccc12` gave an inhibition of 24.5% (Trypanothione synthetase; enzyme activity, inhibitor, absorbance; 25 µM).
The inhibition of `O=C(Nc1ccc(S(=O)(=O)N2CCC(Cl)CC2)cc1)c1ccc([N+](=O)[O-])o1` is reported as 4% (BDKRB2; ligand displacement, radioligand; 10 µM).
For `O=C(CN1C(=O)Cc2c([nH]c3ccc(Br)cc23)-c2ccc(Cl)cc21)NCCN1CCOCC1`, the inhibition was 11.3% (Trypanothione synthetase; enzyme activity, inhibitor, absorbance; 30 µM).
For `O=C(c1ccc(Cl)cc1)N(Cc1ccccc1)C1CCCCC1`, the inhibition was -1.6% (BDKRB2; cell-free assay; 10 µM).
For `Ic1cccc2cnccc12`, the inhibition was 12% (Poly [ADP-ribose] polymerase tankyrase-2 (TNKS2, Homo sapiens, UniProt Q9H2K2); enzyme activity, inhibitor; 10 µM).
The inhibition of `NNC(COCc1ccccc1)c1nnnn1Cc1ccc2c(c1)OCO2` (centres unmarked) is reported as 48.3% (EAPA; enzyme activity, inhibitor; 200 µM).
With `CN1CC(Oc2cnc(C#N)cc2-c2ccn3nc(NC(=O)C4CC4)cc3c2)C1` the inhibition was 15% (MAPK/MAK/MRK overlapping kinase (MOK, Homo sapiens, UniProt Q9UQ07); enzyme activity, inhibitor; 1 µM).
With `O=C(c1ccc(F)cc1)N(Cc1ccccc1)C1CCCCC1` the inhibition was -7% (B1 bradykinin receptor (BDKRB1, Homo sapiens, UniProt P46663); cell-free assay; 10 µM).
For `CNC(=O)c1cc(Oc2ccc(NC(=O)Nc3ccc(Cl)c(C(F)(F)F)c3)cc2)ccn1`, the inhibition was 3% (SIK1; enzyme activity, inhibitor; 10 µM).
With `O=C1N=C(N2CCCCN2)S/C1=C\c1ccc(F)cc1O` the inhibition was less than 10% (BDKRB2; ligand displacement, radioligand; 10 µM).
The inhibition of `COc1ccc(CCC(C)N2CCc3cc(OC)c(OC)cc3C2)cc1` (centres unmarked) is reported as 98% (Tmem97; ligand displacement, radioligand; 0.1 µM).
With `CC(C)(C)OC(=O)CN1C(=O)Cc2c([nH]c3ccc(Br)cc23)-c2ccc(Cl)cc21` the inhibition was 10.3% (Trypanothione synthetase; enzyme activity, inhibitor, absorbance; 30 µM).
For `NNC(c1nnnn1CC(c1ccccc1)c1ccccc1)C1CCCCC1` (centres unmarked), the inhibition was 71.3% (EAPA; enzyme activity, inhibitor; 200 µM).
`CN(C)C(=O)CN1C(=O)Cc2c([nH]c3ccc(Br)cc23)-c2ccc(Cl)cc21` gave an inhibition of 14.9% (Trypanothione synthetase; enzyme activity, inhibitor, absorbance; 30 µM).
`CCN(Cc1ccccc1C(F)(F)F)C(=O)C1CCN(S(=O)(=O)c2ccc3[nH]ncc3c2)CC1` gave an inhibition of 18% (Substance-P receptor (TACR1, Homo sapiens, UniProt P25103); ligand displacement, radioligand; 10 µM).
The inhibition of `CCC(C)C(NN)c1nnnn1CC(c1ccccc1)c1ccccc1` (centres unmarked) is reported as 40.3% (EAPA; enzyme activity, inhibitor; 200 µM).
`COc1cc(NC(C)=O)c(Cl)cc1C(=O)Nc1nccs1` gave an inhibition of -21.3% (BDKRB2; cell-free assay; 10 µM).
The inhibition of `CN(Cc1ccc(NC(=O)C2=Cc3cc(-c4ccc(OCCCCCF)cc4)ccc3CCC2)cc1)C1CCOCC1` is reported as 7% (Tmem97; ligand displacement, radioligand; 10 µM).
The inhibition of `CCNC(=O)CN1C(=O)Cc2c([nH]c3ccc(Br)cc23)-c2ccc(Cl)cc21` is reported as 41.4% (Trypanothione synthetase; enzyme activity, inhibitor, absorbance; 30 µM).
The inhibition of `CNC(=O)[C@@]12C[C@@H]1[C@@H](n1cnc3c(NC)nc(C#Cc4ccc(Cl)s4)nc31)[C@H](O)[C@@H]2O` is reported as 60 to 70% (Tmem97; ligand displacement, radioligand; 10 µM).
For `O=C(CN1C(=O)Cc2c([nH]c3ccc(Br)cc23)-c2ccc(Cl)cc21)N1CCN(c2ncccn2)CC1`, the inhibition was 40.6% (Trypanothione synthetase; enzyme activity, inhibitor, absorbance; 30 µM).
`NNC(COCc1ccccc1)c1nnnn1CCc1ccc(O)cc1` (centres unmarked) gave an inhibition of 91.5% (EAPA; enzyme activity, inhibitor; 200 µM).
`CCN(CC)CCNC(=O)CN1C(=O)Cc2c([nH]c3ccc(Br)cc23)-c2ccc(Cl)cc21` has an inhibition of 17.1% (Trypanothione synthetase; enzyme activity, inhibitor, absorbance; 30 µM).
With `O=C(O)c1ccccn1` the inhibition was greater than 80% (Stromelysin-1 (MMP3, Homo sapiens, UniProt P08254); enzyme activity, inhibitor; 1 mM, pH 6).
`CCCC(NN)c1nnnn1Cc1ccccc1` (centres unmarked) has an inhibition of 3% (EAPA; enzyme activity, inhibitor; 200 µM).
The inhibition of `NCCNC(=O)CN1C(=O)Cc2c([nH]c3ccc(Br)cc23)-c2ccc(Cl)cc21` is reported as 26.3% (Trypanothione synthetase; enzyme activity, inhibitor, absorbance; 30 µM).
